pIC50: −log10 of the molar value. Calls of active or inactive are those of the source.
What was measured:
[1] = biological target: CYP2C9 (Homo sapiens, UniProt P11712); experiment: Inhibition of human recombinant CYP2C9 at 10 uM; type: ADME
[2] = system: A549; experiment: Induction of apoptosis in p53+, pRb+ human A549 cells assessed as fragmented nuclei/distrupted cell membrane at 1 to 10 uM by DAPI staining-based flow cytometry; type: functional; conditions: TDE = time-dependent effect
[3] = system: NCI-H358; experiment: Induction of apoptosis in p53 null, […] human NCI-H358 cells assessed as fragmented nuclei/distrupted cell membrane after 24 hrs by DAPI staining-based flow cytometry
[4] = biological target: Tubulin (Homo sapiens) (UniProt P68371+Q9H4B7+P0DPH7+P68366+Q13509+Q71U36+P04350+Q3ZCM7+P07437+P68363+Q9BQE3+Q6PEY2+Q13885+Q9BVA1+Q9BUF5); experiment: Inhibition of tubulin (unknown origin) polymerization assessed as decrease in Vmax measured by spectrophotometry; type: protein-complex assay
Summary of the method: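 Purified tubulin polymerisation followed as absorbance increase over about 4000 s. Vmax (mOD/min) is taken as the read-out, with final polymer mass also noted. Compound is tested at 2.5, 5, 10 and 25 µM alongside untreated control, paclitaxel 10 µM (enhancer) and nocodazole 10 µM (inhibitor). Curves are the average of three independent experiments.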

[5] = system: LS174T; experiment: Reduction cyclin B1 level in p53+, pRb+ human LS 174T cells at IC50 concentration after 24 hrs by Western blot analysis
[6] = biological target: CYP2D6 (Homo sapiens, UniProt P10635); experiment: Inhibition of human recombinant CYP2D6 at 10 uM; type: ADME
CYP2D6, sequence (P10635 whole entry): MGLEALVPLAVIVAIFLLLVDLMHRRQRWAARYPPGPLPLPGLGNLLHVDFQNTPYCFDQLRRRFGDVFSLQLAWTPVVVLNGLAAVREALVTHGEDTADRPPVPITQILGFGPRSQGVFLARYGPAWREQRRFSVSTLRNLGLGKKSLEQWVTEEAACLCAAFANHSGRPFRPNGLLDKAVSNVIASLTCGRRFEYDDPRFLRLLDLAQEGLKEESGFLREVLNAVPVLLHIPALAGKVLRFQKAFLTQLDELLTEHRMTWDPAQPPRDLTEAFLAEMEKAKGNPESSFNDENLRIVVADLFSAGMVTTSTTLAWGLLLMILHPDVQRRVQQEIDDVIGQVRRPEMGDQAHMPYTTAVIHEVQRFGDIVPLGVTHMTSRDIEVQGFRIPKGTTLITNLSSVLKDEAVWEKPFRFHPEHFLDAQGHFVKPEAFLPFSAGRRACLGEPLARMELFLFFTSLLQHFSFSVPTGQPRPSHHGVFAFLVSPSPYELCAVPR

[7] = Antitumor activity against human HCT116 cells xenografted in SCID mouse assessed as inhibition of tumor growth at 100 mg/kg, ip relative to untreated control; type: functional; conditions: HCT-116, ip, route intraperitoneal
Summary of the method: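 SCID male mice, 18-25 g, 6-8 weeks old, received 6.6 × 10^6 HCT-116 cells subcutaneously on the dorsal side. Randomized into groups of 7 at 4-6 mm tumors (about 5 days), then dosed intraperitoneally for 9 consecutive days. Tumor size recorded every 2-5 days, weight = L×W²×0.5; %GI = 100 − %T/C. Body weight taken daily relative to start; Student t-test.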

[8] = system: A549; experiment: Reduction cyclin B1 level in p53+, pRb+ human A549 cells at IC50 concentration after 24 hrs by Western blot analysis
[9] = biological target: Cyclin-dependent kinase 7/ cyclin H (Homo sapiens) (UniProt P51946+P50613); experiment: Inhibition of human CDK7/cyclinH assessed as enzyme activity at 10 uM; type: protein-complex assay
[10] = biological target: Dual specificity mitogen-activated protein kinase kinase 1 (Homo sapiens) (UniProt Q02750); experiment: Inhibition of human MEK1 assessed as enzyme activity at 10 uM
Dual specificity mitogen-activated protein kinase kinase 1 (Homo sapiens), sequence (Q02750 whole entry): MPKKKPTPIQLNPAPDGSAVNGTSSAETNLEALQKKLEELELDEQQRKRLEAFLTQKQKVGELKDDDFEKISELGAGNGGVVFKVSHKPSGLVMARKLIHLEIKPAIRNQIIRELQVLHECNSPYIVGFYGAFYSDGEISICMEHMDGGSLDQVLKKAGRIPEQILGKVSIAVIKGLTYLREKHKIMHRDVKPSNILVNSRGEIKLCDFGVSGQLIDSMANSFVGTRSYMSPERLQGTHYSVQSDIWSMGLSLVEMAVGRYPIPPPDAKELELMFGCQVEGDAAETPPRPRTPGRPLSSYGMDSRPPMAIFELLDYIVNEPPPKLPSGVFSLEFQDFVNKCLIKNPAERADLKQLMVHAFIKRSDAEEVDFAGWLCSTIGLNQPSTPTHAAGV

[11] = Growth inhibition of mouse BNL-SVA.8 cells after 48 hrs by MTT assay; type: functional
Summary of the method: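 MTT cell proliferation assay. IC50 (µM) was defined as the concentration giving 50% inhibition of cell growth.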

[12] = Cell cycle arrest in mouse BNL-SVA.8 cells assessed as accumulation of cells at subG1 phase at IC70 concentration after 48 hrs by flow cytometry; type: functional
Summary of the method: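 Normal (BNL CL2) and SV40 large T-antigen transformed (BNL SV A.8) mouse embryonic hepatic cells were treated at IC50 or IC70 concentration for 48 h. Analysis was by FACS, with apoptosis taken as % cells in the sub-G1 peak. Untreated cells served as control.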

[13] = organism: Homo sapiens; experiment: Selectivity ratio of IC50 for human CDK2/cyclin A to IC50 for human CDK4/cyclin D1

CYP2C9, sequence (P11712 whole entry, the tested form may be a part): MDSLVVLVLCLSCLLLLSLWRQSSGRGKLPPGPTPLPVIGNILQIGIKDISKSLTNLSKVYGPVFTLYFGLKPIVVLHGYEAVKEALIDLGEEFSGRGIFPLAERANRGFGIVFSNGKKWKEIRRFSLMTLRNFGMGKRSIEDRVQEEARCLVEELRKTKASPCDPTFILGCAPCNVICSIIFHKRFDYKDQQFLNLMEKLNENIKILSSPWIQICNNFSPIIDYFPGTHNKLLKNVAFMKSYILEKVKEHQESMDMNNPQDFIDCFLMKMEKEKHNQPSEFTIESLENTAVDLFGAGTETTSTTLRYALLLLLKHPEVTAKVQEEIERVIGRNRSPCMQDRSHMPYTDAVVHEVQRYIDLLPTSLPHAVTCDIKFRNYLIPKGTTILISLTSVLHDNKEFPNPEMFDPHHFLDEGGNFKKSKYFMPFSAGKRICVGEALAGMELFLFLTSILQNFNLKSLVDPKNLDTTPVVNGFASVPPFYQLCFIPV

In the case of CN(CCc1c[nH]c2ccccc12)C(=O)c1ccc(-c2ccccc2)cc1, the inhibition at 10 µM [1] was 51%, the Activity [2] was “tde” and the Activity [3] was “Dose-dependent effect”. For the same compound, the inhibition [4] was “Dose-dependent effect”, the inhibition [5] was “Active” and the inhibition at 10 µM [6] was 14%. For the same compound, the inhibition in vivo at 100 mg/kg [7] was 80%, the inhibition [8] was “Active” and the inhibition [9] was “inactive”. The inhibition [10] was “inactive”, the pIC50 [11] was 5.42 and the Activity [12] was 44%. The Ratio IC50 [13] was 84.
